# Assay results from ChEMBL document CHEMBL1142705, “Rational design, synthesis, and structure-activity relationships of aryltriazoles as novel corticotropin-releasing factor-1 receptor antagonists” (J Med Chem, 2005).
# Tests used:
# [1] = biological target: T1, Corticotropin-releasing factor receptor 1 (Homo sapiens, UniProt P34998); experiment: Inhibition of [125I][Tyr0]-sauvagine binding to human Corticotropin releasing factor receptor 1 expressed in mouse fibroblast Ltk- cells; format: cell-based
# T1 sequence (P34998 whole entry): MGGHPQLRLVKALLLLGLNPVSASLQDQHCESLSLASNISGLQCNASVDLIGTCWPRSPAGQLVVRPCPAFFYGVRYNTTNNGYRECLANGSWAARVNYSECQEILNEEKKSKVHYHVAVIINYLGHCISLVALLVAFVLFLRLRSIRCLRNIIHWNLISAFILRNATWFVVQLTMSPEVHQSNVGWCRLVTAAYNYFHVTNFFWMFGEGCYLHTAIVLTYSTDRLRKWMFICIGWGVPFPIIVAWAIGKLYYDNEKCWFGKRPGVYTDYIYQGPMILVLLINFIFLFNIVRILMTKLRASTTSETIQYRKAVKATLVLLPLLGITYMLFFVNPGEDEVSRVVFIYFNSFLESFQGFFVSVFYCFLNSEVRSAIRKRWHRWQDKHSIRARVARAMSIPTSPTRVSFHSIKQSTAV
# [2] = biological target: Corticotropin releasing factor receptor (Rattus norvegicus, UniProt P47866+P35353); experiment: Inhibition of corticotropin releasing factor stimulated cAMP production in rat pituitary assay; format: functional, tissue-based, Pituitary gland
# [3] = biological target: T2, Corticotropin-releasing factor receptor 2 (Homo sapiens, UniProt Q13324); experiment: Binding affinity for human Corticotropin releasing factor receptor 2
# T2 sequence (Q13324 whole entry): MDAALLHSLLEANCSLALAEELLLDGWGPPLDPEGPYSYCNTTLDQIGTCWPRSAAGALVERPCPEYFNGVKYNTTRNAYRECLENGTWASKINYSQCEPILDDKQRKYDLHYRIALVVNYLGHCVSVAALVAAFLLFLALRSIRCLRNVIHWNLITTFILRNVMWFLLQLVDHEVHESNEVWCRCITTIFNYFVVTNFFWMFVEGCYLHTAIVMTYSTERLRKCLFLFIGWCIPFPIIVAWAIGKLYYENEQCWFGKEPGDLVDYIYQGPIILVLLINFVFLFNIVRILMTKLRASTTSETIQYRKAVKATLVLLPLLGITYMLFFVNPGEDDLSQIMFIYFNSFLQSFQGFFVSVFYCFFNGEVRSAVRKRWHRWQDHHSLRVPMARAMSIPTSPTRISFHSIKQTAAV
# [4] = Peak plasma concentration upon oral administration of 2 mg/kg to rats; format: ADME, organism-based; design: dose 2 mg/kg, route oral; conditions: rat
# How it was run: (§1)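 Male Sprague-Dawley rats were dosed at 1 mg/kg iv via the tail vein and at 2 mg/kg by oral gavage, n = 3 per time point. The dosing solution was in purified water at 2 mL/kg. Terminal plasma was sampled at set times (composite design), acetonitrile-precipitated and analysed by LC-MS/MS (LLOQ 5 ng/mL). Parameters came from noncompartmental analysis.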
# [5] = Clearance of compound in rats upon intravenous administration of 1 mg/kg; format: ADME, organism-based; design: dose 1 mg/kg, route intravenous; conditions: rat, in vivo; how it was run: as §1
# [6] = Area under concentration time curve upon oral administration of 2 mg/kg to rats; format: ADME, organism-based; design: dose 2 mg/kg, route oral; conditions: rat, in vivo; how it was run: as §1
# [7] = Plasma half life in rats upon intravenous administration of 1 mg/kg; format: ADME, organism-based; design: dose 1 mg/kg, route intravenous; conditions: rat; how it was run: as §1
# [8] = Bioavailability upon 2 mg/kg oral administration to rats; format: ADME, organism-based; conditions: rat, in vivo; how it was run: as §1
# [9] = Volume of distribution in rats upon intravenous administration of 1 mg/kg; format: ADME, organism-based; design: dose 1 mg/kg, route intravenous; conditions: rat, in vivo, read-out: V; how it was run: as §1
# [10] = Ratio of compound concentration in brain to that of plasma of rats upon intravenous administration of 1 mg/kg; format: ADME, organism-based; design: dose 1 mg/kg, route intravenous; conditions: rat
# How it was run: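 Male Sprague-Dawley rats, 3 per time point, received 1 mg/kg iv by tail vein at 2 mL/kg in filtered purified water. Terminal blood and brain were taken at set times for composite sampling. Plasma was acetonitrile-precipitated and half-brains were homogenized in 50:50 acetonitrile/water, then measured by LC-MS/MS (LLOQ 5 ng/mL plasma, 0.5 ng/g brain). Ratio = brain AUC / plasma AUC, noncompartmental.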
# [11] = Time to attain peak plasma concentration upon oral administration of 2 mg/kg to rats; format: ADME, organism-based; design: dose 2 mg/kg, route oral; conditions: rat; how it was run: as §1
Structure (SMILES),Ki [1] [nM],other results
CCCN(c1nc(-c2ccc(Cl)cc2OC)n(C)n1)C(C1CC1)C1CC1,28,
CCCN(c1nc(-c2ccc(Cl)cc2Cl)n(C)n1)C(C1CC1)C1CC1,9.2,IC50 [2]: 90 nM; Ki [3]: > 10000 nM
CCC(c1ccccc1)N(CC)c1nc(-c2ccc(Cl)cc2OC)n(C)n1 (configuration not stated),150,
CCCCC(CC)N(CC1CC1)c1nc(-c2ccc(Cl)cc2OC)n(C)n1 (configuration not stated),440,
CCCCC(CC)N(CCOC)c1nc(-c2ccc(Cl)cc2OC)n(C)n1 (configuration not stated),280,
CCCN(c1nc(-c2ccc(Cl)cc2OC)n(C)n1)C(C(C)C)C(C)C,910,
CCCN(c1nc(-c2ccc(Cl)cc2OC)n(C)n1)C(CC)c1ccc(C(F)(F)F)cc1 (configuration not stated),12,
CCCCC(c1ccc(F)cc1)N(CCC)c1nc(-c2ccc(OC)cc2OC)n(C)n1 (configuration not stated),24,
CCCN(CCC)c1nc(-c2ccc(Cl)cc2OC)n(C)n1,> 10000,
CCCN(c1nc(-c2ccc(Cl)cc2OC)n(C)n1)[C@H](CC)c1ccc(C(F)(F)F)cc1,428,
CCCC[C@H](c1ccc(F)cc1)N(CCC)c1nc(-c2ccc(Cl)cc2OC)n(C)n1,46,
CCCN(c1nc(-c2ccc(Cl)cc2OC)n(C)n1)[C@@H](CC)c1ccc(C(F)(F)F)cc1.Cl,5.2,IC50 [2]: 120 nM
CCCC[C@@H](c1ccc(F)cc1)N(CCC)c1nc(-c2ccc(Cl)cc2OC)n(C)n1.Cl,2.7,IC50 [2]: 49 nM
CCCC[C@H](c1ccccc1)N(CCC)c1nc(-c2ccc(OC)cc2C)n(C)n1,350,
CCCN(c1nc(-c2ccc(OC)cc2C)n(C)n1)[C@@H](CC)c1ccc(C(F)(F)F)cc1.Cl,,IC50 [2]: 270 nM
CCCN(c1nc(-c2ccc(Cl)cc2Cl)nn1C)C(C1CC1)C1CC1,> 10000,
CCCCC(c1ccc(F)cc1)N(CCC)c1nc(-c2ccc(Cl)cc2OC)n(C)n1 (configuration not stated),7.3,Cmax [4]: 290 ng/mL; clearance [5]: 27.7 mL/min/kg; AUC [6]: 1010 ng·h/mL; half-life [7]: 3.3 h; bioavailability [8]: 84%; Vd [9]: 7.8 L/kg; Ratio [10]: 20%; Tmax [11]: 0.5 h
CCCCC(CC)N(CCC)c1nc(-c2ccc(Cl)cc2OC)n(C)n1 (configuration not stated),46,
CCCN(c1nc(-c2ccc(Cl)cc2OC)n(C)n1)C(C)CC (configuration not stated),690,
CCCN(CCC)c1nc(-c2ccc(Cl)cc2Cl)n(C)n1,3400,
CCCN(CC1CC1)c1nc(C)nc(Nc2c(Cl)cc(Cl)cc2Cl)c1Cl,2,

# Second part, led by results:
Ki [1] [nM],Structure (SMILES),other results
61,CCCC(c1ccccc1)N(CCC)c1nc(-c2ccc(OC)cc2C)n(C)n1 (configuration not stated),
120,CCCC(c1ccccc1)N(CCC)c1nc(-c2ccc(OC)cc2OC)n(C)n1 (configuration not stated),
84,CCCC(c1ccccc1)N(CCC)c1nc(-c2cc(OC)c(OC)cc2Cl)n(C)n1 (configuration not stated),
380,CCC[C@H](c1ccccc1)N(CCC)c1nc(-c2ccc(OC)cc2C)n(C)n1,
5.7,CCCC[C@@H](c1ccccc1)N(CCC)c1nc(-c2ccc(OC)cc2C)n(C)n1.Cl,IC50 [2]: 92 nM
9,CCC[C@@H](c1ccccc1)N(CCC)c1nc(-c2ccc(OC)cc2C)n(C)n1.Cl,IC50 [2]: 120 nM
4,CCCC[C@@H](c1ccccc1)N(CCC)c1nc(-c2ccc(Cl)cc2OC)n(C)n1.Cl,IC50 [2]: 56 nM
6.3,CCC[C@@H](c1ccccc1)N(CCC)c1nc(-c2ccc(Cl)cc2OC)n(C)n1.Cl,IC50 [2]: 91 nM
22,CCC[C@@H](c1ccccc1)N(CCC)c1nc(-c2ccc(OC)cc2OC)n(C)n1.Cl,IC50 [2]: 240 nM
16.3,CCC[C@@H](c1ccccc1)N(CCC)c1nc(-c2cc(OC)c(OC)cc2Cl)n(C)n1.Cl,IC50 [2]: 240 nM
14,CCCC(c1ccccc1)N(CCC)c1nc(-c2ccc(Cl)cc2OC)n(C)n1 (configuration not stated),
6.9,CCCCC(c1ccccc1)N(CCC)c1nc(-c2ccc(OC)cc2C)n(C)n1 (configuration not stated),
26,CCCN(c1nc(-c2ccc(Cl)cc2OC)n(C)n1)C(CC)c1ccccc1 (configuration not stated),
